NR2F2 inh: blocks human COUP-TFII nuclear receptor; P24468; HEK293T NGFI-A luciferase reporter, luminescence; inhibition, % at 8.6 µM; 370,000 tested, 0.7% active; AID 686940;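 active means inhibition above a per-plate cutoff, mean inhibition of test wells between control levels plus 3 SD, cut at about 38% in these data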;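 further: cells cotransfected with COUP-TFII expression vector driving the NGFI-A reporter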
Target sequence (P24468 whole entry, looked up): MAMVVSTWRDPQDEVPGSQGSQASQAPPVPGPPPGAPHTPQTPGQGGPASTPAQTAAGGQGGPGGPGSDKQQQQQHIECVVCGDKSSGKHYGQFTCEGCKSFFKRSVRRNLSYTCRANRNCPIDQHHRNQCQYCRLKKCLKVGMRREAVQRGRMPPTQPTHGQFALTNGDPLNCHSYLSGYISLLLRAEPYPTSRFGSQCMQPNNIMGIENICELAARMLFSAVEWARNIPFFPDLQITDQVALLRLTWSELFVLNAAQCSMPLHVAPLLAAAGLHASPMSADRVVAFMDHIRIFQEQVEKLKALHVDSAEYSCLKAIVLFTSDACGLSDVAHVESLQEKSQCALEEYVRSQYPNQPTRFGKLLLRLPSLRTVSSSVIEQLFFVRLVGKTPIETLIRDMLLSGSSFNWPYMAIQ
NR2E3 ag-1: human photoreceptor-specific nuclear receptor agonism; CHO-S Gal4-NCOR/VP16-NR2E3 two-hybrid, luciferase; AID 602229; inhibition of corepressor binding, % at 3.98 µM; 360,000 tested, 0.35% active;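 active means inhibition above the mean of all tested compounds plus 3 SD, cut at about 70% in these data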;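 further: higher means lower luciferase signal from less NR2E3 corepressor binding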
CHT PAM: allosterically activates the human high affinity choline transporter; Q9GZV3; CHT-expressing cells, membrane potential dye, choline EC20; hits give high values; LV-AA mutant CHT in HEK293 cells; B-score at 10 µM; 310,000 tested, 0.49% active;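 active means initial fluorescence not abnormally high and integrated response B-score, plate-corrected, over 3 SD above library mean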
CHT inh: human CHT choline transport inhibition | 310,000 tested, 0.86% active | Q9GZV3 | AID 488975 | B-score at 10 µM | CHT-expressing cells, membrane potential dye, choline response; hits give low values;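 active means B-score over 3 SD under the library average, and starting fluorescence ratio not unusually high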;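 further: choline stimulus applied at its EC90 after an EC20 pre-addition; B-score computed on integrated fluorescence ratio after choline addition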
GalR3 antag: human GalR3 antagonism | HEK293 GalR3-CNG cAMP membrane potential fluorescence; galR3 body fused to GalR1 C-terminus | AID 651719 | O60755 | inhibition, % at 3 µM | 360,000 tested, 0.44% active;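 active means inhibition above the screen-wide average plus 3 SD, cut at about 13% in these data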;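 further: forskolin and galanin both at EC90 stimulate the cells; cAMP rise reported by CNG channel membrane potential dye signal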
NR2E3 ag-2: NR2E3 (human) agonism | Q9Y5X4 | inhibition of corepressor binding, % at 4.78 µM | GST-NR2E3/biotin-RetCOR TR-FRET, 1536-well | 320,000 tested, 0.12% active;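 active means percent inhibition above the cutoff of mean plus 3 SD of all tested compounds, set per screening campaign, cut at about 20% in these data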
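Material: NR2E3–RetCOR corepressor complex | Quantity: 1.35 nM GST-tagged NR2E3 final | Schedule: 5 h at 4 °C | Replication: Singlicate compound wells | Reagent: RetCOR corepressor, biotinylated, 7 nM | Controls: Biotin wells as high control, 0.6% DMSO wells as low control | Signal: TR-FRET, Eu(K)-anti-GST donor, streptavidin-D2 acceptor, ex 340, em 617/671 nm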
CHT act confirm: human CHT activation, confirmatory screen; shares compounds with CHT PAM; CHT-expressing cells, membrane potential dye fluorescence (FDSS); % of choline EC20–EC90 response window; HEK293 expressing CHT LV-AA mutant; choline added at its EC20; activation, % at 10 µM; AID 504833; 2,500 tested, 91% active;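 active means primary screen active, with duplicate mean activation above negative control mean plus 3 SD, cut at about 11% in these data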
HEK293 MP dye: CHT activator counter-screen hit in parental HEK293 cells | membrane potential dye fluorescence (FDSS); measured after EC20 choline addition | 2,500 tested, 62% active | AID 623908 | ratio readout change at 10 µM, hits read low | shares compounds with CHT PAM;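 active means duplicate-averaged ratio beyond 3 SD from buffer wells, up or down, though filed actives are nearly all decreases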
Hits are given with their value. A selection: hits, their analogues and other compounds. The true share with any hit is near 2.3%.

For Cc1cc(N2CCC(N(C)C3CCCC3)CC2)nc2cc(O)ccc12 the results were NR2F2 inh inactive, NR2E3 ag-1 inactive, CHT PAM 12.4, CHT inh inactive, GalR3 antag inactive, NR2E3 ag-2 inactive, CHT act confirm 31.3 and HEK293 MP dye -73.3.
COCCNc1nc(-c2ccccc2)nc2ccccc12 was read as NR2F2 inh inactive, NR2E3 ag-1 inactive, CHT PAM inactive, CHT inh inactive, GalR3 antag inactive, NR2E3 ag-2 inactive, CHT act confirm 31 and HEK293 MP dye -36.
For Nc1cccc2nc3ccccc3cc12 the results were NR2E3 ag-1 inactive, CHT PAM 13, CHT inh inactive, NR2E3 ag-2 inactive, CHT act confirm 27 and HEK293 MP dye -55.
Screening O=C(OC12CCCN(C1)/C(=C/c1ccncc1)C2)c1cccc(F)c1 (stereo not given) returned NR2F2 inh inactive.
For COc1cccc(Cn2cc(COC(=O)NCCc3ccccc3)nn2)c1 the results were NR2F2 inh inactive.
`CC(=O)Nc1ccc(NC(=O)c2ccc(-c3c(C)noc3C)c3ccoc23)cc1` gave NR2F2 inh inactive, NR2E3 ag-1 inactive and GalR3 antag inactive.
CC(C)(C)N1Cc2nnn(CC3CCCCC3)c2-c2ccccc2S1(=O)=O was read as NR2F2 inh inactive.
`O=C(C1CCCN1S(=O)(=O)c1ccccc1[N+](=O)[O-])N1CCN(c2ccccc2)CC1` (stereo not given) gave NR2F2 inh inactive.
Screening CCOc1ncccc1C(=O)OCC(=O)c1ccccc1 returned NR2F2 inh inactive, NR2E3 ag-1 inactive, CHT PAM inactive, CHT inh inactive, GalR3 antag inactive and NR2E3 ag-2 inactive.
Screening Cc1cc(N2CCN(Cc3cn(C)nc3-c3ccccc3F)CC2)cc(C)n1 returned NR2F2 inh inactive, NR2E3 ag-1 inactive, CHT PAM inactive, CHT inh inactive, GalR3 antag inactive, NR2E3 ag-2 inactive, CHT act confirm 76.9 and HEK293 MP dye -74.1.
Cc1cc(-n2c(C)cc(C(=O)COc3cccnc3[N+](=O)[O-])c2C)no1 was read as NR2F2 inh inactive, NR2E3 ag-1 inactive and GalR3 antag inactive.
For Fc1ccc(C(c2nnnn2C2CCCC2)N(Cc2ccco2)CC2CCCO2)cc1 (stereo not given) the results were NR2F2 inh inactive, NR2E3 ag-1 inactive, CHT PAM 8.63, CHT inh inactive, GalR3 antag inactive, NR2E3 ag-2 inactive, CHT act confirm 45.5 and HEK293 MP dye inactive.
Screening COCCn1c(Cc2ccccc2)nnc1SCc1ccc([N+](=O)[O-])cc1 returned NR2F2 inh inactive, NR2E3 ag-1 inactive, CHT PAM inactive, CHT inh inactive, GalR3 antag inactive, NR2E3 ag-2 inactive, CHT act confirm 20.7 and HEK293 MP dye inactive.
`CCOc1ccc(Nc2cc(C)nc3ccc(C)cc23)cc1` gave NR2F2 inh inactive, NR2E3 ag-1 inactive, CHT PAM inactive, CHT inh inactive, GalR3 antag inactive, NR2E3 ag-2 inactive, CHT act confirm 35.2 and HEK293 MP dye -47.1.
`CCOC(=O)N1CCC2(CC1)C(C#N)=C(N)Oc1n[nH]c(C)c12` gave NR2F2 inh inactive, NR2E3 ag-1 inactive, CHT PAM inactive, CHT inh inactive, GalR3 antag inactive and NR2E3 ag-2 inactive.

Source: PubChem BioAssay
